In ChEMBL document CHEMBL3632484, “Synthesis and preliminary biological evaluation of a small library of hybrid compounds based on Ugi isocyanide multicomponent reactions with a marine natural product scaffold” (Bioorg Med Chem Lett, 2015):
In brackets after ≈: the same amount, converted by molar mass.

How the values were obtained:
[1] = tested on: Mycobacterium tuberculosis; experiment: Antimycobacterial activity against Mycobacterium tuberculosis H37Rv ATCC 27294 by microplate alamar blue assay; assay type: functional
In short: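 Minimum inhibitory concentration by microplate Alamar blue assay against the H37Rv laboratory strain, reported in μg/mL as the mean of three experiments.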

Plasmodium falciparum = experiment: Antiplasmodial activity against chloroquine-susceptible Plasmodium falciparum 3D7 infected in human O+ erythrocytes after 72 hrs by SYBR Green based parasite proliferation assay; assay type: functional, organism-based; settings: 3D7, 72 h
[2] = Antineuroinflammatory activity in LPS-primed rat neonatal microglia assessed as inhibition of PMA-stimulated release of TXB2 after 70 mins; assay type: functional
In short: (§1)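 Rat microglia primed with E. coli LPS, then stimulated with PMA (1 μM) for 70 min. Release of superoxide (O2–) and of TXB2 is measured, and the IC50 is the concentration that inhibits release. Short-term viability is checked in parallel by LDH release (LDH50 = 50% of total cellular LDH). Data come from 1–4 independent experiments.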

[3] = Selectivity index, ratio of IC50 for African green monkey Vero cells to IC50 for chloroquine-susceptible Plasmodium falciparum 3D7; assay type: toxicity, cell-based; settings: read-out: Ratio IC50
In short: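 Index calculated as Vero cell IC50 divided by the IC50 against chloroquine-susceptible P. falciparum 3D7. The 3D7 IC50 is the concentration giving 50% parasite survival, reported in nM as the mean ± standard error of three experiments.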

[4] = Antineuroinflammatory activity in LPS-primed rat neonatal microglia assessed as inhibition of PMA-stimulated release of O2- after 70 mins; assay type: functional; in short: as §1
Vero = experiment: Cytotoxicity against African green monkey Vero cells; assay type: cell-based; settings: Chlorocebus sabaeus
In short: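 IC50 in mammalian Vero cells, reported in nM as the mean of three experiments.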

[5] = Cytotoxicity against rat neonatal microglia assessed as cell viability by lactate dehydrogenase release assay; settings: read-out: LD50 (the source's name)
In short: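 Rat microglia were primed with E. coli LPS and then stimulated with PMA (1 μM) for about 70 min. LDH release was measured as short-term viability. LDH50 is the concentration causing release of 50% of the total cellular LDH content. Data come from 1–4 independent experiments.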

Row | Structure (SMILES) | MIC [1] [µg/mL] | IC50 (Plasmodium falciparum) [nM] | IC50 [2] [nM] | selectivity ratio [3] | IC50 [4] [nM] | IC50 (Vero) [nM] | CC50 [5] [nM]
1 | NNC(=O)c1ccncc1 [ISONIAZID] | 0.44 (≈ 3.21 µM) |  |  |  |  |  | 
2 | [C-]#[N+][C@@]12CCC(=C)[C@H]3[C@H](CC(C)(C)NC(=O)C(c4ccccc4)N(CCC(C)C)C(=O)c4ccncc4)C[C@H](C)[C@@H](CC[C@@H]1C)[C@@H]32 (mixture of isomers) | 56.4 | 13 | 100 | 3780 | > 10000 | 49200 | > 10000
3 | [C-]#[N+][C@@]12CCC(=C)[C@H]3[C@H](CC(C)(C)NC(=O)CN(CCNc4ccnc5cc(Cl)ccc45)C(=O)c4ccncc4)C[C@H](C)[C@@H](CC[C@@H]1C)[C@@H]32 | 52 (≈ 76.3 µM) | 3.6 | 900 | 7150 | 5000 | 25800 | 5000
4 | [C-]#[N+]C(C)(C)C[C@@H]1C[C@H](C)[C@H]2CC[C@H](C)[C@@]3([N+]#[C-])CCC(=C)[C@@H]1[C@H]23 [DIISOCYANOAMPHILECTENE] | 3.2 (≈ 9.86 µM) | 1.2 | 230 | 83100 | > 10000 | 99700 | > 10000
5 | [C-]#[N+][C@@]12CCC(=C)[C@H]3[C@H](CC(C)(C)NC(=O)CNC(=O)c4ccncc4)C[C@H](C)[C@@H](CC[C@@H]1C)[C@@H]32 | 102 (≈ 214 µM) | 6.3 | 1100 |  | > 10000 |  | > 10000
6 | [C-]#[N+][C@@]12CCC(=C)[C@H]3[C@H](CC(C)(C)NC(=O)CN(CCNc4ccnc5cc(Cl)ccc45)C(C)=O)C[C@H](C)[C@@H](CC[C@@H]1C)[C@@H]32 | 17.9 (≈ 29 µM) | 11.1 | 800 | 2570 | 1700 | 28600 | 5000
7 | [C-]#[N+][C@@]12CCC(=C)[C@H]3[C@H](CC(C)(C)NC(=O)CN(CCC(C)C)C(=O)c4ccncc4)C[C@H](C)[C@@H](CC[C@@H]1C)[C@@H]32 | 14.9 (≈ 27.2 µM) | 11.5 | 3000 | 1720 | > 10000 | 19800 | > 10000
